Measured values from ChEMBL document CHEMBL4376844, “A Novel Decalin-Based Bicyclic Scaffold for FKBP51-Selective Ligands” (J Med Chem, 2020).
Active and inactive are the calls of the source. No cut-off for these calls is given here.

Columns and labels:
[1] = molecular target: T1, Peptidyl-prolyl cis-trans isomerase FKBP5 (Homo sapiens, UniProt Q13451); experiment: Inhibition of human full length N-terminal His-tagged/C-terminal FLAG tagged FKBP51 expressed in Escherichia coli BL21 (DE3) cells incubated for 30 mins by competitive fluorescence polarization assay
T1 sequence (Q13451 whole entry): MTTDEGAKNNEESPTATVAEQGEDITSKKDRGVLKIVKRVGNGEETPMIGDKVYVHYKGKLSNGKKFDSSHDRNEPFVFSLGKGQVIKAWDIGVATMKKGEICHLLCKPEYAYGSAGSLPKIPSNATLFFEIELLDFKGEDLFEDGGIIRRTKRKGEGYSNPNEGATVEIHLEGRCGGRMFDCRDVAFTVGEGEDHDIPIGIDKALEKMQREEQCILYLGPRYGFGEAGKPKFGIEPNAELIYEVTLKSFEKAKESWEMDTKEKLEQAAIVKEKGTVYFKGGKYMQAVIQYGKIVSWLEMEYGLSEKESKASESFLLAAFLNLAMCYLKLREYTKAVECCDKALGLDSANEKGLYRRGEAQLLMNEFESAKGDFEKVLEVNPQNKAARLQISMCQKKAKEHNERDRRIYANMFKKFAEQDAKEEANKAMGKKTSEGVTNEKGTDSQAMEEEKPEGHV

[2] = molecular target: T2, Peptidyl-prolyl cis-trans isomerase FKBP4 (Homo sapiens, UniProt Q02790); experiment: Inhibition of human full length N-terminal His-tagged/C-terminal FLAG tagged FKBP52 expressed in Escherichia coli BL21 (DE3) cells incubated for 30 mins by competitive fluorescence polarization assay; conditions: 0.5 h
T2 sequence (Q02790 whole entry): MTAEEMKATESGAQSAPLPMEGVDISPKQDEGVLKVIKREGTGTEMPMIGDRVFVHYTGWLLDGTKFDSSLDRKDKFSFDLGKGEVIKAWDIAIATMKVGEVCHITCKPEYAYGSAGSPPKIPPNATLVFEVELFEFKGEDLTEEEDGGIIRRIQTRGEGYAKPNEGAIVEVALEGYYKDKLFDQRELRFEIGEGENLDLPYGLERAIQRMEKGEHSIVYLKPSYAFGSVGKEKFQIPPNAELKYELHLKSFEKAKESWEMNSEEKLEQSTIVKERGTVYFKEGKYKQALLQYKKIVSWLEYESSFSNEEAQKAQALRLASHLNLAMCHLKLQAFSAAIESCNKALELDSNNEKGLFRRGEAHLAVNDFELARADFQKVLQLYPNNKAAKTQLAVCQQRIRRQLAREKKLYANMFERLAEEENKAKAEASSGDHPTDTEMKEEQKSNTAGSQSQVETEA

Cytochrome P450 3A4 = Cytochrome P450 3A4 (Homo sapiens, UniProt P08684); experiment: Inhibition of CYP3A4 (unknown origin); format: ADME
[3] = Solubility of compound; format: physicochemical
[4] = molecular target: T3, Peptidyl-prolyl cis-trans isomerase FKBP5 (Homo sapiens) (UniProt Q13451); experiment: Inhibition of human full length N-terminal His-tagged/C-terminal FLAG tagged FKBP51 expressed in Escherichia coli BL21 (DE3) cells at >=10 uM incubated for 30 mins by competitive fluorescence polarization assay
T3 sequence (whole entry): T1 sequence (Q13451 whole entry)

KB = experiment: Cytotoxicity against human KB/HeLa cells overexpressing FKBP51 assessed as cell death up to 60 uM incubated for 72 hrs by propidium iodide staining based flow cytometry analysis; format: functional
Procedure, shortened: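 KB cells exposed to a range of compound doses for 72 h. 1×10^5 cells washed in PBS, then permeabilized in 0.1% sodium citrate, 0.1% Triton X-100 and 50 µg/mL propidium iodide for 30 min at 4°C in the dark. Nuclear DNA content read by flow cytometry on a log scale with debris gated out by forward scatter; % hypodiploid nuclei taken as dead cells. Four experiments, each in triplicate.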

Sequence of Cytochrome P450 3A4 (P08684 whole entry): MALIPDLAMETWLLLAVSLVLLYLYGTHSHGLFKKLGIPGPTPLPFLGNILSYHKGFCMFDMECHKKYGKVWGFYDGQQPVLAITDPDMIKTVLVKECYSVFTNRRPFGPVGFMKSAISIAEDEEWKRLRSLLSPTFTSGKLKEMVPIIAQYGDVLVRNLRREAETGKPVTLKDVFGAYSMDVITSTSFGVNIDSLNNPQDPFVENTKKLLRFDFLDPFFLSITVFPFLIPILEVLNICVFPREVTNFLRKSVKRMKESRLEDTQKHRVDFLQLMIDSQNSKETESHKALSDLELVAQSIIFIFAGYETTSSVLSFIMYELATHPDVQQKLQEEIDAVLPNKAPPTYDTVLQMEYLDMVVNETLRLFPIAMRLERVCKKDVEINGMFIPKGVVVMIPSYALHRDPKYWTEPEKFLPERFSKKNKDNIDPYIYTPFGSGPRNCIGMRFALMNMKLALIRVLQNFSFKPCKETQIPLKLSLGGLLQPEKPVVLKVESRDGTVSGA

Structure (SMILES) | Ki [1] [nM] | inhibition (INH) [2] | solubility [3] [µM] | inhibition [4] | other results
COc1ccc(CC[C@@H](OC(=O)[C@@H]2CCCCN2C(=O)[C@@H]2CCC[C@@H]3CCCC[C@H]32)c2cccc(OCC(=O)O)c2)cc1OC | 810 | Not Active |  |  | IC50 (Cytochrome P450 3A4): 8400 nM
COc1ccc(CC[C@@H](OC(=O)[C@@H]2CCCCN2C(=O)[C@H]2[C@@H]3CCCC[C@H]3CC[C@@H]2C)c2cccc(OCC(=O)O)c2)cc1OC | 490 | Not Active |  |  | 
COc1ccc(CC[C@@H](OC(=O)[C@@H]2CCCCN2C(=O)[C@@H]2CCC(=O)[C@@H]3CCC[C@H]32)c2cccc(OCC(=O)O)c2)cc1OC | 3100 | Not Active |  |  | 
COc1ccc(CCC(OC(=O)C2CCCCN2C(=O)[C@H]2[C@@H]3CCCC[C@H]3C=C[C@@H]2C)c2cccc(OCCN3CCOCC3)c2)cc1OC (single isomer, unassigned) | 1900 | Not Active |  |  | 
COc1ccc(CC[C@@H](OC(=O)[C@@H]2CCCCN2C(=O)[C@@H]2CC(=O)C[C@@H]3CCC[C@H]32)c2cccc(OCC(=O)O)c2)cc1OC | 28000 | Not Active |  |  | 
COc1ccc(CCC(OC(=O)C2CCCCN2C(=O)[C@@H]2CC=C[C@@H]3CCCC[C@H]32)c2cccc(OCCN3CCOCC3)c2)cc1OC (single isomer, unassigned) | 2600 | Not Active |  |  | 
COc1ccc(CC[C@@H](OC(=O)[C@@H]2CCCCN2C(=O)[C@H]2[C@@H]3CCCC[C@H]3C=C[C@@H]2C)c2cccc(OCC(=O)O)c2)cc1OC | 2000 | Not Active |  |  | 
COc1ccc(CCC(OC(=O)C2CCCCN2C(=O)[C@H]2[C@@H]3CCCC[C@H]3C(=O)C[C@@H]2C)c2cccc(OCCN3CCOCC3)c2)cc1OC (single isomer, unassigned) | 330 | Not Active |  |  | 
COc1ccc(CC[C@@H](OC(=O)[C@@H]2CCCCN2C(=O)[C@@H]2CCC[C@@H]3CCC[C@H]32)c2cccc(OCC(=O)O)c2)cc1OC | 2600 | Not Active |  |  | 
COc1ccc(CC[C@@H](OC(=O)[C@@H]2CCCCN2C(=O)[C@@H]2C[C@H]3OC(C)(C)O[C@H]3[C@@H]3CCCC[C@H]32)c2cccc(OCCN3CCOCC3)c2)cc1OC | 8200 | Not Active |  |  | 
COc1ccc(CCC(OC(=O)C2CCCCN2C(=O)[C@@H]2CCC(=O)[C@@H]3CCCC[C@H]32)c2cccc(OCCN3CCOCC3)c2)cc1OC (single isomer, unassigned) | 230 | Not Active |  |  | 
COc1ccc(CCC(OC(=O)C2CCCCN2C(=O)[C@@H]2CC(=O)C[C@@H]3CCCC[C@H]32)c2cccc(OCCN3CCOCC3)c2)cc1OC (single isomer, unassigned) | 1300 | Not Active |  |  | 
COc1ccc(CC[C@@H](OC(=O)[C@@H]2CCCCN2C(=O)[C@@H]2CCC(O)[C@@H]3CCCC[C@@H]23)c2cccc(OCCN3CCOCC3)c2)cc1OC (stereo not given in full) |  | Not Active |  |  | 

Further lines, with some results ahead:

Ki [1] [nM] | inhibition (INH) [2] | solubility [3] [µM] | inhibition [4] | Structure (SMILES) | other results
 |  | > 10 | inactive | COc1ccc(CC[C@@H](OC(=O)[C@@H]2CCCCN2C(=O)C2=CCc3ccccc32)c2cccc(OCC(=O)O)c2)cc1OC | 
 |  | > 10 | inactive | COc1ccc(CC[C@@H](OC(=O)[C@@H]2CCCCN2C(=O)c2nccc3ccccc23)c2cccc(OCC(=O)O)c2)cc1OC | 
 |  | > 10 | inactive | COc1ccc(CC[C@@H](OC(=O)[C@@H]2CCCCN2C(=O)[C@@H]2CCCc3ccccc32)c2cccc(OCC(=O)O)c2)cc1OC | 
7800 | Not Active |  |  | COc1ccc(CC[C@@H](OC(=O)[C@@H]2CCCCN2C(=O)[C@@H]2CC=C[C@@H]3CCC[C@H]32)c2cccc(OCC(=O)O)c2)cc1OC | 
 |  | > 10 | inactive | COc1ccc(CC[C@@H](OC(=O)[C@@H]2CCCCN2C(=O)c2ccnc3ccccc23)c2cccc(OCC(=O)O)c2)cc1OC | 
2400 | Not Active |  |  | COc1ccc(CC[C@@H](OC(=O)[C@@H]2CCCCN2C(=O)[C@@H]2CC=C[C@@H]3CCCC[C@H]32)c2cccc(OCC(=O)O)c2)cc1OC | 
 |  | > 10 | inactive | COc1ccc(CC[C@@H](OC(=O)[C@@H]2CCCCN2C(=O)c2cccc3cccnc23)c2cccc(OCC(=O)O)c2)cc1OC | 
 |  | > 10 | inactive | COc1ccc(CC[C@@H](OC(=O)[C@@H]2CCCCN2C(=O)c2cccc3ccccc23)c2cccc(OCC(=O)O)c2)cc1OC | Activity (KB): inactive
 |  | > 10 | inactive | COc1ccc(CC[C@@H](OC(=O)[C@@H]2CCCCN2C(=O)c2cccc3c2CCCC3)c2cccc(OCC(=O)O)c2)cc1OC | 
